Reference: ChEMBL document CHEMBL5058577, “EUbOPEN Chemogenomics Library 2 (Multiplex)” (2022)

Test system: Fibroblast
Assay: Multiplex assay against human fibroblast
Format: toxicity, cell-based
Procedure, shortened: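 Hoechst33342, BioTracker Green Microtubule Cytoskeleton Dye, MitoTracker Red and Annexin V Alexa Fluor 680 were added to live cells at seeding, and imaging on a CQ1 microscope at 37°C and 5% CO2 followed compound addition. Gating by CellPathfinder machine learning separated cells into Hoechst high-intensity objects or normal cells, then normal cells into healthy, pyknosed or fragmented nuclei, then pyknosed cells into mitotic or apoptotic. Per cents of healthy-nucleus cells are reported for the tubulin, mitochondrial-mass and membrane-permeability phenotypes.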

[1] = 12 h, 1 µM, compound concentration 1 uM, replicate 1
[2] = 12 h, 1 µM, compound concentration 1 uM, replicate 2
[3] = 12 h, 10 µM, compound concentration 10 uM, replicate 1
[4] = 12 h, 10 µM, compound concentration 10 uM, replicate 2
[5] = 24 h, 1 µM, compound concentration 1 uM, replicate 1
[6] = 24 h, 1 µM, compound concentration 1 uM, replicate 2
[7] = 24 h, 10 µM, compound concentration 10 uM, replicate 1
[8] = 24 h, 10 µM, compound concentration 10 uM, replicate 2
[9] = 48 h, 1 µM, compound concentration 1 uM, replicate 1
[10] = 48 h, 1 µM, compound concentration 1 uM, replicate 2
[11] = 48 h, 10 µM, compound concentration 10 uM, replicate 1
[12] = 48 h, 10 µM, compound concentration 10 uM, replicate 2

CN[C@@H](C)C(=O)N[C@H](C(=O)N1CCC[C@H]1C(=O)Nc1snnc1-c1ccccc1)C1CCCCC1 [GDC-0152]
Population Apoptotic (%) [1]: 70%
Population Fragmented Nuclei (%) [1]: 14%
Population Healthy Nuclei (%) [1]: 68%
Population Hoechst High Intensity Objects (%) [1]: 4%
Population Membrane Permeable-Phenotype (%) [1]: 1%
Population Mitochondria Different-Phenotype (%) [1]: 6%
Population Mitotic Cells (%) [1]: 30%
Population Normal (%) [1]: 95%
Population Pyknosed Nuclei (%) [1]: 16%
Population Tubulin-Different-Phenotype (%) [1]: 38%
Total Cell Count [1]: 127
Population Apoptotic (%) [2]: 33%
Population Fragmented Nuclei (%) [2]: 16%
Population Healthy Nuclei (%) [2]: 56%
Population Hoechst High Intensity Objects (%) [2]: 6%
Population Membrane Permeable-Phenotype (%) [2]: 6%
Population Mitochondria Different-Phenotype (%) [2]: 9%
Population Mitotic Cells (%) [2]: 66%
Population Normal (%) [2]: 93%
Population Pyknosed Nuclei (%) [2]: 26%
Population Tubulin-Different-Phenotype (%) [2]: 62%
Total Cell Count [2]: 121
Population Apoptotic (%) [3]: 38%
Population Fragmented Nuclei (%) [3]: 17%
Population Healthy Nuclei (%) [3]: 59%
Population Hoechst High Intensity Objects (%) [3]: 6%
Population Membrane Permeable-Phenotype (%) [3]: 0%
Population Mitochondria Different-Phenotype (%) [3]: 13%
Population Mitotic Cells (%) [3]: 61%
Population Normal (%) [3]: 93%
Population Pyknosed Nuclei (%) [3]: 22%
Population Tubulin-Different-Phenotype (%) [3]: 80%
Total Cell Count [3]: 144
Population Apoptotic (%) [4]: 24%
Population Fragmented Nuclei (%) [4]: 26%
Population Healthy Nuclei (%) [4]: 34%
Population Hoechst High Intensity Objects (%) [4]: 10%
Population Mitochondria Different-Phenotype (%) [4]: 10%
Population Mitotic Cells (%) [4]: 75%
Population Normal (%) [4]: 90%
Population Pyknosed Nuclei (%) [4]: 39%
Population Tubulin-Different-Phenotype (%) [4]: 65%
Total Cell Count [4]: 150
Population Apoptotic (%) [5]: 60%
Population Fragmented Nuclei (%) [5]: 20%
Population Healthy Nuclei (%) [5]: 63%
Population Hoechst High Intensity Objects (%) [5]: 2%
Population Membrane Permeable-Phenotype (%) [5]: 1%
Population Mitochondria Different-Phenotype (%) [5]: 1%
Population Mitotic Cells (%) [5]: 40%
Population Normal (%) [5]: 97%
Population Pyknosed Nuclei (%) [5]: 16%
Population Tubulin-Different-Phenotype (%) [5]: 30%
Total Cell Count [5]: 123
Population Apoptotic (%) [6]: 37%
Population Fragmented Nuclei (%) [6]: 22%
Population Healthy Nuclei (%) [6]: 55%
Population Hoechst High Intensity Objects (%) [6]: 9%
Population Membrane Permeable-Phenotype (%) [6]: 2%
Population Mitochondria Different-Phenotype (%) [6]: 11%
Population Mitotic Cells (%) [6]: 62%
Population Normal (%) [6]: 90%
Population Pyknosed Nuclei (%) [6]: 22%
Population Tubulin-Different-Phenotype (%) [6]: 61%
Total Cell Count [6]: 133
Population Apoptotic (%) [7]: 67%
Population Fragmented Nuclei (%) [7]: 14%
Population Healthy Nuclei (%) [7]: 58%
Population Hoechst High Intensity Objects (%) [7]: 5%
Population Membrane Permeable-Phenotype (%) [7]: 0%
Population Mitochondria Different-Phenotype (%) [7]: 21%
Population Mitotic Cells (%) [7]: 32%
Population Normal (%) [7]: 94%
Population Pyknosed Nuclei (%) [7]: 26%
Population Tubulin-Different-Phenotype (%) [7]: 83%
Total Cell Count [7]: 135
Population Apoptotic (%) [8]: 41%
Population Fragmented Nuclei (%) [8]: 33%
Population Healthy Nuclei (%) [8]: 34%
Population Hoechst High Intensity Objects (%) [8]: 8%
Population Membrane Permeable-Phenotype (%) [8]: 16%
Population Mitochondria Different-Phenotype (%) [8]: 22%
Population Mitotic Cells (%) [8]: 58%
Population Normal (%) [8]: 91%
Population Pyknosed Nuclei (%) [8]: 31%
Population Tubulin-Different-Phenotype (%) [8]: 68%
Total Cell Count [8]: 157
Population Apoptotic (%) [9]: 47%
Population Fragmented Nuclei (%) [9]: 23%
Population Healthy Nuclei (%) [9]: 60%
Population Hoechst High Intensity Objects (%) [9]: 1%
Population Membrane Permeable-Phenotype (%) [9]: 0%
Population Mitochondria Different-Phenotype (%) [9]: 1%
Population Mitotic Cells (%) [9]: 52%
Population Normal (%) [9]: 98%
Population Pyknosed Nuclei (%) [9]: 16%
Population Tubulin-Different-Phenotype (%) [9]: 48%
Total Cell Count [9]: 132
Population Apoptotic (%) [10]: 57%
Population Fragmented Nuclei (%) [10]: 38%
Population Healthy Nuclei (%) [10]: 44%
Population Hoechst High Intensity Objects (%) [10]: 5%
Population Membrane Permeable-Phenotype (%) [10]: 2%
Population Mitochondria Different-Phenotype (%) [10]: 14%
Population Mitotic Cells (%) [10]: 42%
Population Normal (%) [10]: 94%
Population Pyknosed Nuclei (%) [10]: 17%
Population Tubulin-Different-Phenotype (%) [10]: 67%
Total Cell Count [10]: 159
Population Apoptotic (%) [11]: 76%
Population Fragmented Nuclei (%) [11]: 23%
Population Healthy Nuclei (%) [11]: 45%
Population Hoechst High Intensity Objects (%) [11]: 6%
Population Membrane Permeable-Phenotype (%) [11]: 0%
Population Mitochondria Different-Phenotype (%) [11]: 22%
Population Mitotic Cells (%) [11]: 23%
Population Normal (%) [11]: 93%
Population Pyknosed Nuclei (%) [11]: 31%
Population Tubulin-Different-Phenotype (%) [11]: 81%
Total Cell Count [11]: 145
Population Apoptotic (%) [12]: 44%
Population Fragmented Nuclei (%) [12]: 39%
Population Healthy Nuclei (%) [12]: 42%
Population Membrane Permeable-Phenotype (%) [12]: 19%
Population Mitochondria Different-Phenotype (%) [12]: 17%
Population Mitotic Cells (%) [12]: 55%
Population Pyknosed Nuclei (%) [12]: 18%
Population Tubulin-Different-Phenotype (%) [12]: 88%
Total Cell Count [12]: 159
